In PMC7114445 (Virus Research, 2015):

What was measured:
Test in all cases: Plaque inhibition test in fcwf-4 cells
type I FIPV strain KU-2 = type: cell-based, feline infectious peritonitis virus; details: for Plaque reduction by serial dilutions of peptides: peptide 160, 80 and 40 μM, triplicate
How it was run: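 Strain KU-2 plaque assay in fcwf-4 cells. Peptide from a 10 mM DMSO stock was diluted to 100 μM, or to 160, 80 and 40 μM, in medium with 2% FCS and 25 μg/mL DEAE-dextran, with 30 min RT pretreatment; 1% DMSO was the solvent control. Without washing, 10 μL of 8000 pfu/mL virus added, 30 min at 37 °C. Wash, carboxymethyl cellulose overlay, 2 days at 37 °C, crystal violet. % plaque inhibition against virus-alone wells.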

type I FIPV strain UCD-1 = type: cell-based, feline infectious peritonitis virus; details: peptide 100 μM
How it was run: (§1)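 Peptide (10 mM DMSO stock) diluted to 100 μM in medium with 2% FCS and 25 μg/mL DEAE-dextran, then applied to fcwf-4 cells for 30 min at RT. Same-fold DMSO (1%) served as solvent control. Without washing, 10 μL of 8000 pfu/mL virus added for 30 min at 37 °C. Cells washed, overlaid with 2% FCS/1.5% carboxymethyl cellulose for 2 days at 37 °C, formalin-fixed and crystal violet-stained. % plaque inhibition calculated against virus-alone wells.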

type I FIPV strain Black = type: cell-based, feline infectious peritonitis virus; details: peptide 100 μM
How it was run: as §1

[1] = tested on: type II FIPV strain 79-1146; type: cell-based, feline infectious peritonitis virus; details: peptide 100 μM
How it was run: as §1

FHV strain C7301 = type: cell-based, feline herpesvirus; details: peptide 100 μM, fcwf-4 cells 30 min RT, triplicate
How it was run: as §1

FCV strain F4 = type: cell-based, feline calicivirus; details: peptide 100 μM, fcwf-4 cells 30 min RT, triplicate
How it was run: as §1

[2] = fcwf-4 cells 30 min RT, vs 1% DMSO, triplicate

**Q.** For LFYKYTSLQGLYTYSNLVEL [I-S1-22], which “Plaque reduction by serial dilutions of peptides” value (“Plaque reduction” below) (type I FIPV strain KU-2) is on record?
**A.** dose-dependent

**Q.** Which “Plaque reduction” value (type I FIPV strain KU-2) does the source give for VNFSISSVEEYGFWTIAYTN [I-S1-8] here?
**A.** dose-dependent

**Q.** How did the “Plaque inhibition, type I FIPV strain KU-2” value (type I FIPV strain KU-2; peptide 100 μM) turn out when YHWMNVTLHVVLNDTEKKYD [I-S1-16] was run?
**A.** ≥ 50%

**Q.** And the “Plaque reduction” value (type I FIPV strain KU-2)?
**A.** dose-dependent

**Q.** What about the “Plaque inhibition, type I FIPV strain UCD-1” value (type I FIPV strain UCD-1; fcwf-4 cells) of the same sequence?
**A.** ≥ 50%

**Q.** What about the “Inhibition of infection by type I FIPV strain UCD-1” value (type I FIPV strain UCD-1; [2]) of the same sequence?
**A.** significantly inhibited

**Q.** What about the “Plaque inhibition, type I FIPV strain Black” value (type I FIPV strain Black; fcwf-4 cells) of the same sequence?
**A.** ≥ 50%

**Q.** And the “Inhibition of infection by type I FIPV strain Black” value (type I FIPV strain Black; [2])?
**A.** significantly inhibited

**Q.** What about the “Plaque inhibition, type II FIPV strain 79-1146” value ([1]; fcwf-4 cells) of the same sequence?
**A.** less than 50%

**Q.** What about the “Inhibition of infection by type II FIPV strain 79-1146” value [1, 2] of the same sequence?
**A.** significantly inhibited

**Q.** What about the “Inhibitory effect on infection by FHV strain C7301” value (FHV strain C7301) of the same sequence?
**A.** no inhibitory effects

**Q.** And the “Inhibitory effect on infection by FCV strain F4” value (FCV strain F4)?
**A.** no inhibitory effects

**Q.** YTDVMVDVNGTAITRLFYCD [I-S1-10] was tested. Which “Plaque reduction” value (type I FIPV strain KU-2) did it give?
**A.** dose-dependent
